In experiment [1] the target is Bacterial 70S ribosome. As to the kind of experiment: Competitive inhibition of peptidyl transferase activity of Escherichia coli ribosome using Ac[14C]-L-Phe-tRNA/puromycin as donor/acceptor substrate assessed as acetyl[14C]phenylalanylpuromycin formation by double reciprocal plot analysis. In outline:
(§1)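 E. coli washed ribosomes (2.78 A260 units) charged with 20.8 pmol Ac[14C]Phe-tRNA in 100 mM Tris-Cl pH 7.5, 100 mM NH4Cl, 15 mM Mg(OAc)2, 0.65 mM DTT, 1.2 mM GTP, FWR, poly(U), 8 min at 28 °C. Mixture then added to puromycin with or without inhibitor, 28 °C. Product measured radiometrically. Ki from double reciprocal plots; highest concentration tested 2 × 10^-4 M.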

In experiment [2] the target is T1, Bacterial 70S ribosome (Bacteria) (UniProt P0A7V0+P60723+P0AG67+P0A7R5+P0A7R9+P0A7S3+P0A7S9+P0AG59+P0ADZ4+P0A7T3+P0AG63+P0A7T7+P0A7U3+P0A7U7+P68679+P0A7V3+P0A7V8+P0A7W1+P02358+P02359+P0A7W7+P0A7X3+P0A7J3+P0A7J7+P0AA10+P0ADY3+P02413+P0ADY7+P0AG44+P0C018+P0A7K6+P0A7L0+P0A7L3+P0AG48+P61175+P0ADZ0+P60624+P68919+P0A7L8+P0A7M2+P0A7M6+P60422+P0AG51+P0A7N1+P0A7M9+P0A7N4+P0A7N9+P0A7P5+P0A7Q1+Q2EEQ2+P0A7Q6+P60438+P62399+P0AG55+P0A7K2). Briefly: Competitive inhibition of peptidyl transferase activity of Escherichia coli ribosome using Ac[14C]-L-Phe-tRNA/puromycin as donor/acceptor substrate assessed as acetyl[14C]phenylalanylpuromycin formation at 2 x 10^-4 M by double reciprocal plot analysis. Put shortly:
as §1

Experiment [3] concerns the target T1, Bacterial 70S ribosome (Bacteria). As to the kind of experiment: Competitive inhibition of peptidyl transferase activity of Escherichia coli ribosome using Ac[14C]-L-Phe-tRNA/puromycin as donor/acceptor substrate assessed as acetyl[14C]phenylalanylpuromycin formation at 10^-6 M preincubated for 15 mins prior to puromycin addition. In outline:
(§2)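 Ribosomes charged with Ac[14C]-L-Phe-tRNA as in the binding step (poly(U), GTP, FWR, Mg2+, 8 min, 28 °C). The charged mixture was preincubated with 10^-6 M inhibitor for 15 min at 28 °C before adding 10^-4 M puromycin. Ac[14C]Phe-puromycin formation was followed over time at 28 °C.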

For experiment [4] the target is unchanged. As to the kind of experiment: Competitive inhibition of peptidyl transferase activity of Escherichia coli ribosome using Ac[14C]-L-Phe-tRNA/puromycin as donor/acceptor substrate assessed as acetyl[14C]phenylalanylpuromycin formation incubated with donor substrate/enzyme prior to puromycin addition. In outline: as §2
For experiment [5], the target named is Bacterial 70S ribosome. Briefly: Competitive inhibition of peptidyl transferase activity of Escherichia coli ribosome using Ac[14C]-L-Phe-tRNA/puromycin as donor/acceptor substrate assessed as acetyl[14C]phenylalanylpuromycin formation by Dixon plot analysis.

The source made the active and inactive calls. No cut-off for these calls is given here.

As a reminder, the Ki is a dissociation constant, usually derived from enzyme kinetics or from competition with a known ligand.

Take `Cc1[nH]c(=O)[nH]c(=O)c1/C=C/C(=O)NC(CO)CSCc1ccccc1` (racemic): on Bacterial 70S ribosome [1], the inhibition constant (Ki) was 1210 nM.
For the compound `CCCSC[C@@H](CO)NC(=O)/C=C/c1c(C)[nH]c(=O)[nH]c1=O`, the inhibition entry in experiment [2] was “inactive”.
As for `CSC[S@@+]([O-])CC(CO)NC(=O)/C=C/c1c(C)[nH]c(=O)[nH]c1=O` (stereo partly specified) [SPARSOMYCIN], the Ki on Bacterial 70S ribosome [1] was found to be 500 nM. In addition, the inhibition result in experiment [3] was “Active”.
In the case of `CSCSCC(CO)NC(=O)/C=C/c1c(C)nc(O)nc1O` (racemic), the inhibition constant Ki on Bacterial 70S ribosome [1] was found to be 1090 nM. Moreover, in experiment [4], the inhibition entry is “Active”.
In the case of `Cc1[nH]c(=O)[nH]c(=O)c1/C=C/C(=O)NC(C)CO` (racemic), in experiment [2], the inhibition result is “inactive”.
On to `CCCSCC(CO)NC(=O)/C=C/c1c(C)[nH]c(=O)[nH]c1=O` (racemic), for which the Ki on Bacterial 70S ribosome [1] and on Bacterial 70S ribosome [5] was 2000 nM each time.
With `CCCSC[C@H](CO)NC(=O)/C=C/c1c(C)[nH]c(=O)[nH]c1=O`, the inhibition constant (Ki) on Bacterial 70S ribosome [1] came to 1100 nM.
Still for that read-out and setting: under `CCCCCC(CO)NC(=O)/C=C/c1c(C)[nH]c(=O)[nH]c1=O` (racemic) stands 2300 nM.

For the origin of these results see ChEMBL document CHEMBL3244100, “Effect of sparsomycin analogues on the puromycin-peptidyl transferase reaction on ribosomes” (J Med Chem, 1978).
